Data on 29 molecules can be found in ChEMBL document CHEMBL3272093, “Antibacterial halogenoacetyl derivatives of amino acids and simple peptides” (1977).

What is called MIC is the least concentration at which growth counts as inhibited.

One experiment concerns Escherichia coli. Nature of the experiment: Antibacterial activity against Escherichia coli assessed as inhibition of growth after 18 hrs by broth culture method. It is filed as functional. In a few lines:
(§1)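 Broth dilution in 0.5 mL Sensitivity Test Broth, inoculated with 0.2 mL of a 10^-4 dilution of an 18-h broth culture. MIC read after 18-h incubation as the lowest concentration preventing growth.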

The subject of a further experiment is Staphylococcus aureus. Nature of the experiment: Antibacterial activity against Staphylococcus aureus assessed as inhibition of growth after 18 hrs by broth culture method. It is filed as functional. In a few lines: as §1
The subject of experiment [1] is Salmonella enterica subsp. enterica serovar Typhimurium. Nature of the experiment: Inhibition of Salmonella typhimurium DD-carboxypeptidase using UDP-N-acetylmuramyl-L-alanyl-meso-diaminopimeloyl-D-alanyl-D-alanine as substrate at 10 to 100 ug/ml. In a few lines: (§2)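 Enzymes tested for release of D-alanine, measured with D-amino acid oxidase. Compounds assayed at 10 and 100 μg/mL. Substrates: Ac2-L-Lys-D-Ala-D-Ala for the Streptomyces R61 enzyme; UDP-N-acetylmuramyl-L-alanyl-meso-diaminopimeloyl-D-alanyl-D-alanine for the B. stearothermophilus and S. typhimurium enzymes.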

Experiment [2] addresses D-alanyl-D-alanine carboxypeptidase (Streptomyces sp. R61) (UniProt P15555). The experiment is described as follows: Inhibition of Streptomyces R61 DD-carboxypeptidase using Ac2-L-Lys-D-Ala-D-Ala as substrate at 10 to 100 ug/ml. A digest of the protocol: as §2
Experiment [3] addresses T1, D-alanyl-D-alanine carboxypeptidase DacA (Geobacillus stearothermophilus) (UniProt Q05523).
T1 sequence (whole entry): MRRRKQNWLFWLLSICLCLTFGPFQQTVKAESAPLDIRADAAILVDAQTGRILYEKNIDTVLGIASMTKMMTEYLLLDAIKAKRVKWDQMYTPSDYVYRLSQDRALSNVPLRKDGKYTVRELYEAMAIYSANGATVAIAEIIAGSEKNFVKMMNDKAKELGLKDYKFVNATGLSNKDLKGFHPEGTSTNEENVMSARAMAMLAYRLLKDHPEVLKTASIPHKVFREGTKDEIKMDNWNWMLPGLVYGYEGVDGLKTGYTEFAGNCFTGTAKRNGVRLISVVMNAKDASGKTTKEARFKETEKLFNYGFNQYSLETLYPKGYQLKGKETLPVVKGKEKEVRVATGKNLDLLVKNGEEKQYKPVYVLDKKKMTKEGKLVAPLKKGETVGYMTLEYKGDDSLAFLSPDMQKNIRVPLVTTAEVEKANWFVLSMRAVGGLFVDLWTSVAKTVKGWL
The experiment is described as follows: Inhibition of Bacillus stearothermophilus DD-carboxypeptidase using UDP-N-acetylmuramyl-L-alanyl-meso-diaminopimeloyl-D-alanyl-D-alanine as substrate at 10 to 100 ug/ml. A digest of the protocol:
as §2

In brackets after ≈: the same amount, converted by molar mass. Activity calls are given as the source filed them. The calls are words filed in the database; no cut-off is given here. Where only a bound is given, the exact number is not on record here.

Chain of D-alanyl-D-alanine carboxypeptidase (Streptomyces sp. R61) (P15555 whole entry): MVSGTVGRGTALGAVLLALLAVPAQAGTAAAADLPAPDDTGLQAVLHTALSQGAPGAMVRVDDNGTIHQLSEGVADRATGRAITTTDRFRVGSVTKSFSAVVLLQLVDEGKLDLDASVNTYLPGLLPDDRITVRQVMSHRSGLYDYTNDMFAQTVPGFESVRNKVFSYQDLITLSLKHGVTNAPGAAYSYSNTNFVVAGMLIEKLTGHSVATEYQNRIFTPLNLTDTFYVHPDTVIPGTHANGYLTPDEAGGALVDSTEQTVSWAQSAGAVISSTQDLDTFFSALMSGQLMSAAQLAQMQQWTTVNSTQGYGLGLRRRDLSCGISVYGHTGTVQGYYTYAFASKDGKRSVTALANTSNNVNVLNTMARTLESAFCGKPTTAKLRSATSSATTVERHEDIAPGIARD

Turning to `C[C@@H](NC(=O)[C@H](CCCCNC(=O)CI)NC(=O)OC(C)(C)C)C(=O)N[C@H](C)C(=O)OC(C)(C)C`, the figures for the MIC in the experiment on Escherichia coli and in the experiment with Staphylococcus aureus were over 500 µg/mL and 125 µg/mL (≈ 204 µM), respectively. Further, the inhibition entry in experiment [1], in experiment [2] and in experiment [3] was “inactive” in each case.

On to `C[C@@H](NC(=O)[C@H](CCCCNC(=O)OC(C)(C)C)NC(=O)CBr)C(=O)OC(C)(C)C`, for which the values for the MIC in the experiment on Escherichia coli and in the experiment with Staphylococcus aureus were over 500 µg/mL and 62 µg/mL (≈ 125 µM), respectively. Further, the inhibition result in experiment [1], in experiment [2] and in experiment [3] was “inactive” in each case.

As to `O=C(CI)NCCCCCC(=O)OCc1ccccc1`, the values for the minimal inhibitory concentration (MIC) in the experiment on Escherichia coli and in the experiment on Staphylococcus aureus were 62 µg/mL (≈ 159 µM) and 3.7 µg/mL (≈ 9.51 µM), respectively. For the same molecule, the inhibition result in experiment [1], in experiment [2] and in experiment [3] was “inactive” in each case.

In the case of `CC(C)(C)OC(=O)CCCCNC(=O)[C@H](CCCCN1C(=O)c2ccccc2C1=O)NC(=O)CI.O`, the MIC with Escherichia coli and in the experiment on Staphylococcus aureus was over 500 µg/mL in each case. In addition, the inhibition entry in experiment [1], in experiment [2] and in experiment [3] was “inactive” throughout.

Take `O=C(CI)NCCCC(=O)OCc1ccccc1`: the values for the minimal inhibitory concentration (MIC) in the experiment on Escherichia coli and in the experiment on Staphylococcus aureus were 250 µg/mL (≈ 692 µM) and 7.5 µg/mL (≈ 20.8 µM), respectively. Moreover, the inhibition entry in experiment [1], in experiment [2] and in experiment [3] was “inactive” throughout.

As to `C[C@@H](NC(=O)[C@@H](C)NC(=O)[C@H](CCCCN)NC(=O)CI)C(=O)O.O=C(O)C(F)(F)F`, the MIC in the experiment with Escherichia coli and in the experiment with Staphylococcus aureus was over 500 µg/mL in each case. Moreover, the inhibition result in experiment [1], in experiment [2] and in experiment [3] was “inactive” throughout.

Turning to `C[C@@H](NC(=O)[C@@H](C)NC(=O)[C@H](CCCCN)NC(=O)CBr)C(=O)O.O=C(O)C(F)(F)F`, the MIC in the experiment with Escherichia coli and with Staphylococcus aureus was over 500 µg/mL each time. Besides, the inhibition entry in experiment [1], in experiment [2] and in experiment [3] was “inactive” each time.

For the molecule `C[C@@H](NC(=O)[C@@H](C)NC(=O)[C@H](CCCCN1C(=O)c2ccccc2C1=O)NC(=O)CI)C(=O)O`, the MIC in the experiment on Escherichia coli is over 500 µg/mL; with Staphylococcus aureus, 500 µg/mL (≈ 853 µM). Further, the inhibition result in experiment [1], in experiment [2] and in experiment [3] was “inactive” in each case.

Regarding `O=C(CI)NCC(=O)OCc1ccccc1`, the MIC turned out to be 125 µg/mL (≈ 375 µM) with Escherichia coli and 7.5 µg/mL (≈ 22.5 µM) with Staphylococcus aureus. Also, the inhibition entry in experiment [1], in experiment [2] and in experiment [3] was “inactive” each time.

Regarding `C[C@@H](NC(=O)[C@H](CCCCN1C(=O)c2ccccc2C1=O)NC(=O)CI)C(=O)N[C@H](CCC(=O)O)C(=O)O`, the MIC in the experiment on Escherichia coli was over 500 µg/mL; in the experiment on Staphylococcus aureus, 250 µg/mL (≈ 388 µM). Also, the inhibition result in experiment [1], in experiment [2] and in experiment [3] was “inactive” in each case.

As to `C[C@@H](NC(=O)[C@H](CCCCNC(=O)OC(C)(C)C)NC(=O)CBr)C(=O)N[C@H](C)C(=O)OC(C)(C)C`, the MIC in the experiment with Escherichia coli and in the experiment on Staphylococcus aureus was 500 µg/mL (≈ 884 µM) in each case. The inhibition entry in experiment [1], in experiment [2] and in experiment [3] was “inactive” throughout.

Regarding `CC(=O)NCCCC[C@H](NC(=O)CI)C(=O)N[C@H](C)C(=O)N[C@H](C)C(=O)O`, the MIC with Escherichia coli and in the experiment with Staphylococcus aureus was over 500 µg/mL each time. In addition, the inhibition result in experiment [1], in experiment [2] and in experiment [3] was “inactive” in each case.

`C[C@@H](NC(=O)[C@@H](C)NC(=O)[C@@H](N)CCCCNC(=O)CI)C(=O)O.O=C(O)C(F)(F)F`: the MIC with Escherichia coli was over 500 µg/mL; with Staphylococcus aureus, 500 µg/mL. For the same molecule, the inhibition entry in experiment [1], in experiment [2] and in experiment [3] was “inactive” throughout.

For the molecule `C[C@@H](NC(=O)CI)C(=O)N[C@H](C)C(=O)OC(C)(C)C`, the MIC is over 500 µg/mL with Escherichia coli and 31 µg/mL (≈ 80.7 µM) in the experiment on Staphylococcus aureus. The inhibition result in experiment [1], in experiment [2] and in experiment [3] was “inactive” each time.

For the molecule `C[C@@H](NC(=O)[C@H](CCCCN)NC(=O)CBr)C(=O)O.O=C(O)C(F)(F)F`, the MIC in the experiment on Escherichia coli and in the experiment on Staphylococcus aureus was over 500 µg/mL in each case. Also, the inhibition result in experiment [1], in experiment [2] and in experiment [3] was “inactive” each time.

Take `C[C@@H](NC(=O)[C@H](CCCCN)NC(=O)CI)C(=O)N[C@H](C)C(=O)OC(C)(C)C.Cc1ccc(S(=O)(=O)O)cc1`: the MIC was over 500 µg/mL in the experiment with Escherichia coli and 250 µg/mL in the experiment with Staphylococcus aureus. The inhibition entry in experiment [1], in experiment [2] and in experiment [3] was “inactive” throughout.

Turning to `C[C@@H](NC(=O)[C@H](CCCCN1C(=O)CCC1=O)NC(=O)CI)C(=O)N[C@H](C)C(=O)OC(C)(C)C`, the minimum inhibitory concentration (MIC) with Escherichia coli and in the experiment with Staphylococcus aureus was over 500 µg/mL each time. Moreover, the inhibition entry in experiment [1], in experiment [2] and in experiment [3] was “inactive” in each case.

Consider `C[C@@H](NC(=O)[C@@H](C)NC(=O)CBr)C(=O)O`, for which the values for the minimal inhibitory concentration (MIC) with Escherichia coli and in the experiment on Staphylococcus aureus were over 500 µg/mL and 500 µg/mL (≈ 1780 µM), respectively. In addition, the inhibition result in experiment [1], in experiment [2] and in experiment [3] was “inactive” in each case.

As to `O=C(O)CCCCNC(=O)[C@H](CCCCN1C(=O)c2ccccc2C1=O)NC(=O)CI`, the MIC in the experiment on Escherichia coli and with Staphylococcus aureus was over 500 µg/mL each time. The inhibition result in experiment [1], in experiment [2] and in experiment [3] was “inactive” in each case.

For `C[C@@H](NC(=O)CI)C(=O)OC(C)(C)C`, the MIC was over 500 µg/mL in the experiment with Escherichia coli and 31 µg/mL (≈ 99 µM) in the experiment on Staphylococcus aureus. The inhibition entry in experiment [1], in experiment [2] and in experiment [3] was “inactive” throughout.

On to `C[C@@H](NC(=O)CBr)C(=O)N[C@H](C)C(=O)OC(C)(C)C`, for which the figures for the MIC in the experiment on Escherichia coli and in the experiment on Staphylococcus aureus were over 500 µg/mL and 62 µg/mL (≈ 184 µM), respectively. The inhibition result in experiment [1], in experiment [2] and in experiment [3] was “inactive” in each case.

As to `C[C@@H](NC(=O)CI)C(=O)N[C@H](CCC(=O)OC(C)(C)C)C(=O)OC(C)(C)C`, the MIC was over 500 µg/mL in the experiment on Escherichia coli and 31 µg/mL (≈ 62.2 µM) with Staphylococcus aureus. Besides, the inhibition result in experiment [1], in experiment [2] and in experiment [3] was “inactive” each time.

For `C[C@@H](NC(=O)CI)C(=O)N[C@H](CCC(=O)O)C(=O)O`, the minimal inhibitory concentration (MIC) was over 500 µg/mL in the experiment on Escherichia coli and 500 µg/mL (≈ 1290 µM) with Staphylococcus aureus. The inhibition result in experiment [1], in experiment [2] and in experiment [3] was “inactive” throughout.

With `C[C@@H](NC(=O)CI)C(=O)N[C@H](C)C(=O)OCc1ccccc1`, the MIC was over 500 µg/mL in the experiment on Escherichia coli and 7.5 µg/mL (≈ 17.9 µM) with Staphylococcus aureus. In addition, the inhibition result in experiment [1], in experiment [2] and in experiment [3] was “inactive” in each case.

Regarding `O=C(O)CCCCNC(=O)CI`, the MIC came out at 500 µg/mL (≈ 1750 µM) in the experiment on Escherichia coli and 125 µg/mL (≈ 438 µM) in the experiment on Staphylococcus aureus. The inhibition result in experiment [1], in experiment [2] and in experiment [3] was “inactive” throughout.

Regarding `O=C(CI)NCC(=O)NCC(=O)OCc1ccccc1`, the MIC came to 62 µg/mL (≈ 159 µM) with Escherichia coli and 0.9 µg/mL (≈ 2.31 µM) in the experiment on Staphylococcus aureus. The inhibition result in experiment [1], in experiment [2] and in experiment [3] was “inactive” each time.

As for `C[C@@H](NC(=O)[C@H](CCCCNC(=O)OC(C)(C)C)NC(=O)CI)C(=O)N[C@H](C)C(=O)OC(C)(C)C`, the MIC was 500 µg/mL (≈ 816 µM) in the experiment on Escherichia coli and 250 µg/mL (≈ 408 µM) in the experiment with Staphylococcus aureus. Besides, the inhibition entry in experiment [1], in experiment [2] and in experiment [3] was “inactive” each time.

As for `C[C@@H](NC(=O)[C@H](CCCCN)NC(=O)CI)C(=O)O.O=C(O)C(F)(F)F`, the MIC in the experiment with Escherichia coli and in the experiment on Staphylococcus aureus was over 500 µg/mL throughout. Further, the inhibition result in experiment [1], in experiment [2] and in experiment [3] was “inactive” in each case.

`CC(C)(C)OC(=O)CCCCNC(=O)CI`: the MIC in the experiment on Escherichia coli was 500 µg/mL (≈ 1470 µM); in the experiment with Staphylococcus aureus, 7.5 µg/mL (≈ 22 µM). In addition, the inhibition result in experiment [1], in experiment [2] and in experiment [3] was “inactive” throughout.
